Assay results reported in PubChem BioAssay AID504338 (NMMLSC, 2011).
Calls of active or inactive are those of the source.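 Rule for the calls: active = GFP response vs DMSO above 150% with enough events counted; inconclusive = fewer than 70 events counted for a yeast strain; inactive = the rest.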

Assay: yeast TOR reporter LAP4-GFP retest – cell-based, third cherry pick, flow cytometry, confirmation (AID 504338);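 note: ratio to plate DMSO wells so 100% equals DMSO level rather than 0%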
Details: S. cerevisiae LAP4-GFP strain, 3 h, at 10 µM, stronger effect = higher value
In short: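 Material: Saccharomyces cerevisiae strain expressing LAP4-GFP fusion protein / Compound: 10 µM, one concentration / Incubation: compound exposure for 3 h at 30 °C / Detection: high-throughput flow cytometry of GFP, single-cell scatter gate / Measure: median GFP fluorescence as percent of plate DMSO-well average / Benchmarks: rapamycin 400 ng/mL high, DMSO low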

Compound | GFP response vs DMSO
Cc1ccc2nc(-c3ccc(NC(=O)c4cccnc4)cc3)oc2c1 | 103% (inactive)
CCCCC(=O)NCCc1cc2c(OC)ccc(OC)c2[nH]c1=O | 108% (inactive)
Nn1cnc2c(c1=O)C1(CCCCC1)Cc1ccccc1-2 | 97.2% (inactive)
COc1ccccc1Nc1nc(NCCO)nc(N)c1[N+](=O)[O-] | 104% (inactive)
Cc1ccc(NC(=O)O/N=C2\CCCCC2c2ccc([N+](=O)[O-])cc2[N+](=O)[O-])cc1 (centres undefined) | 103% (inactive)
C[n+]1cccc2c(Br)ccc([O-])c21 | 104% (inactive)
COc1cccc2c(O)cc(=O)n(C)c12 | 104% (inactive)
COc1cccc2c(Cl)c(CCCl)c(C)nc12 | 104% (inactive)
CCN(CC)C(=O)Oc1cc(=O)n(C)c2ccccc12 | 101% (inactive)
NC(=O)COc1cccc2cccnc12 | 103% (inactive)
N#Cc1c(N)nc(N)nc1Nc1ccc(Br)cc1 | 104% (inactive)
CC(=O)Nn1cnc2c(c1=O)C1(CCCC1)Cc1ccccc1-2 | 103% (inactive)
Cn1c(=O)c2c(n3cnnc13)-c1ccccc1CC21CCCC1 | 101% (inactive)
COc1ccc(OC)c(Nc2nc(NCCC(C)C)nc(N)c2[N+](=O)[O-])c1 | 103% (inactive)
CC(=O)NCCOc1cccc2cccnc12 | 107% (inactive)
Nc1ncnc(Nc2cc(Cl)cc(Cl)c2)c1[N+](=O)[O-] | 101% (inactive)
COc1ccc(N/C(C)=C/C(=O)c2ccccc2)cc1 | 104% (inactive)
Cc1ccc(-c2cc(C(F)F)nc(S(C)(=O)=O)n2)cc1 | 114% (inactive)
Cc1nc(Nc2ccc(Br)cc2Br)c([N+](=O)[O-])c(=O)[nH]1 | 106% (inactive)
CCc1c(C)nc2c(OC)cccc2c1Cl | 104% (inactive)

Compound | GFP response vs DMSO
C/C(=N\NC(=O)c1cccc2ccccc12)c1cccnc1 | 104% (inactive)
CSc1nc(Nc2ccc(Cl)cc2)c(C#N)c(=O)[nH]1 | 106% (inactive)
C/C(=N\NC(=O)c1ccccc1)c1ccccc1F | 106% (inactive)
O=C(N/N=C/c1ccccc1F)c1cccc2ccccc12 | 104% (inactive)
Cc1ccc(Nc2cc(=O)[nH]c(=O)[nH]2)cc1Cl | 103% (inactive)
COc1ccccc1Nc1nc(NCC(C)C)nc(N)c1[N+](=O)[O-] | 104% (inactive)
CCC(C)Nc1nc(N)c([N+](=O)[O-])c(Nc2cc(OC)ccc2OC)n1 (centres undefined) | 101% (inactive)
Cc1ccc2c(Cl)cc(Cl)c(O)c2n1 | 193% (active)
COc1cccc(N/C=C/C(=O)c2ccc(C)cc2)c1 | 115% (inactive)
COc1ccc(NC(=O)ON=C2c3ccccc3-c3ccccc32)cc1 | 104% (inactive)
C/C(=C\C(=O)c1ccc(C)cc1)Nc1cccc(O)c1 | 106% (inactive)
O=C(Nc1ccc(-c2nc3ccccc3o2)cc1)c1cccnc1 | 117% (inactive)
CC(=O)C(CC(=O)N1CCCC1)C(=O)Nc1ccc(Cl)cc1 (centres undefined) | 108% (inactive)
CCCC(=O)Nn1cnc2c(c1=O)C1(CCCC1)Cc1ccccc1-2 | 103% (inactive)
Oc1c(I)cc(Cl)c2cccnc12 | 192% (active)
Cc1ccc2c(Cl)cc(Cl)c(OCC(=O)O)c2n1 | 100% (inactive)
Cc1ccc(C(=O)Nc2nc(-c3ccccn3)cs2)o1 | 103% (inactive)
CCC(=O)Nn1cnc2c(c1=O)C1(CCCCC1)Cc1ccccc1-2 | 101% (inactive)
O=C(/C=C/Nc1cccc(O)c1)c1ccccc1 | 111% (inactive)
